Results taken from ChEMBL document CHEMBL4152279, “Synthesis, cytotoxic evaluation and target identification of thieno[2,3-d]pyrimidine derivatives with a dithiocarbamate side chain at C2 position” (Eur J Med Chem, 2018).
The source made the active and inactive calls. The rule behind the calls is not given here.

Columns and labels:
HeLa = experiment: Cytotoxicity against human HeLa cells at 30 uM by MTS assay; assay type: functional, cell-based
MDA-MB-231 = experiment: Cytotoxicity against human MDA-MB-231 cells at 30 uM by MTS assay; assay type: functional, cell-based
HCT-116 [1] = experiment: Cytotoxicity against human HCT116 cells by MTS assay; assay type: functional, cell-based
Outline: (§1)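 MTS read-out (CellTiter 96 AQueous One) of proliferation in A549 or HCT-116 cells grown in DMEM with 10% FBS at 37 °C, 5% CO2. Taxol-resistant A549 cells were exposed for 72 h. Compounds were screened at 30 μM versus vehicle, with ≥50% inhibition counted active. Actives were then tested over a concentration range for IC50. Triplicate wells, three independent experiments, mean ± SD.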

HT-29 = experiment: Cytotoxicity against human HT-29 cells at 30 uM by MTS assay; assay type: functional, cell-based
HCT-116 [2] = experiment: Cytotoxicity against human HCT116 cells at 30 uM by MTS assay relative to control; assay type: functional; outline: as §1
A549 [3] = experiment: Cytotoxicity against human A549 cells at 30 uM by MTS assay relative to control; assay type: functional; outline: as §1
MCF7 = experiment: Cytotoxicity against human MCF7 cells at 30 uM by MTS assay; assay type: functional, cell-based
A549 [4] = experiment: Cytotoxicity against human A549 cells by MTS assay; assay type: functional, cell-based; outline: as §1
A549 [5] = experiment: Binding affinity to tubulin alpha in human A549 cells immunoblot based based pull down assay; assay type: cell-based
Outline: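 A549 lysate in NETN buffer incubated with biotin, biotinylated probe or control probe at 4 °C, then streptavidin Dynabeads 1 h at 4 °C. Beads washed six times, bound proteins run on SDS-PAGE and immunoblotted for α-tubulin.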

Sus scrofa = species: Sus scrofa; experiment: Binding affinity to porcine tubulin after overnight incubation by streptavidin pull down assay
Outline: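 Purified porcine neuronal tubulin incubated with biotin, biotinylated probe or control probe in NETN buffer at 4 °C. Streptavidin Dynabeads 1 h at 4 °C, six washes, then SDS-PAGE and α-tubulin immunoblot.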

A549 [6] = experiment: Cell cycle arrest in human A549 cells assessed as accumulation at G0/G1 phase at cytotoxic IC50 after 24 hrs by propidium iodide staining based flow cytometry (reference value: 46.39 +/- 1.75%); assay type: functional
A549 [7] = experiment: Cell cycle arrest in human A549 cells assessed as accumulation at G2/M phase at cytotoxic IC50 after 24 hrs by propidium iodide staining based flow cytometry (reference value: 20.95 +/- 0.8%); assay type: functional
A549 [8] = experiment: Cell cycle arrest in human A549 cells assessed as accumulation at S phase at cytotoxic IC50 after 24 hrs by propidium iodide staining based flow cytometry (reference value: 32.37 +/- 1.23%); assay type: functional
A549 [9] = experiment: Induction of DNA damage in human A549 cells assessed as increase in CHK1 phosphorylation level at 2 uM after 2 hrs by immunoblot analysis; assay type: functional, cell-based
Outline: (§2)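 A549 cells were treated for 2 h with DMSO as diluent. Total cell lysates were run on 12% SDS-PAGE and transferred to PVDF. Membranes were blocked in PBST with 5% BSA and immunoblotted for γ-H2AX and pS345 CHK1, with HRP secondary detection.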

A549 [10] = experiment: Induction of DNA damage in human A549 cells assessed as increase in gamma-H2AX level at 2 uM after 2 hrs by immunoblot analysis; assay type: functional, cell-based; outline: as §2
A549 [11] = experiment: Induction of DNA damage in human A549 cells assessed as gamma-H2AX foci formation at 2 uM after 2 hrs by DAPI staining based immunofluorescence assay; assay type: functional, cell-based
Outline: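 A549 cells were treated for 2 h with DMSO as diluent, then fixed. Cells were immunostained with a mouse monoclonal anti-γ-H2AX antibody, with DAPI as DNA counterstain, and γ-H2AX foci were scored by immunofluorescence.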

SMILES | Activity (HeLa) | Activity (MDA-MB-231) | IC50 (HCT-116 [1]) [µM] | Activity (HT-29) | Activity (HCT-116 [2]) | Activity (A549 [3]) | Activity (MCF7) | IC50 (A549 [4]) [µM] | Activity (A549 [5]) | Activity (Sus scrofa) | Activity (A549 [6]) [%] | Activity (A549 [7]) [%] | Activity (A549 [8]) [%] | Activity (A549 [9]) | Activity (A549 [10]) | Activity (A549 [11])
Cc1cc2c(=O)[nH]c(CSC(=S)NCc3ccccc3F)nc2s1 | inactive | inactive | 29.7 | inactive | >=50% | >=50% | inactive | > 30 | – | – | – | – | – | – | – | –
Cc1cc2c(=O)[nH]c(CSC(=S)NCc3ccc(Cl)cc3Cl)nc2s1 | inactive | inactive | > 30 | inactive | >=50% | >=50% | inactive | 29.5 | – | – | – | – | – | – | – | –
COc1ccccc1CNC(=S)SCc1nc2sc(C)cc2c(=O)[nH]1 | inactive | inactive | 18.1 | inactive | >=50% | >=50% | inactive | 7.01 | – | – | – | – | – | – | – | –
O=C(O)CCCC[C@@H]1SC[C@@H]2NC(=O)N[C@@H]21 | – | – | – | – | – | – | – | – | inactive | inactive | – | – | – | – | – | –
Cc1cc2c(=O)[nH]c(CN(CCCNC(=O)CCCC[C@@H]3SC[C@@H]4NC(=O)N[C@@H]43)Cc3ccc(C#N)cc3)nc2s1 | – | – | – | – | – | – | – | – | inactive | inactive | – | – | – | – | – | –
Cc1cc2c(=O)[nH]c(CSC(=S)NCc3ccc4c(c3)OCO4)nc2s1 | inactive | inactive | 24.6 | inactive | >=50% | >=50% | inactive | 14 | – | – | – | – | – | – | – | –
Cc1cc2c(=O)[nH]c(CSC(=S)NCc3ccc(Br)cc3)nc2s1 | inactive | inactive | 28.7 | inactive | >=50% | >=50% | inactive | 21.9 | – | – | – | – | – | – | – | –
Cc1cc2c(=O)[nH]c(CSC(=S)NCc3ccc([N+](=O)[O-])cc3)nc2s1 | inactive | inactive | 20.2 | inactive | >=50% | >=50% | inactive | 12.3 | – | – | – | – | – | – | – | –
Cc1cc2c(=O)[nH]c(CSC(=S)NCc3ccc(F)cc3)nc2s1 | inactive | inactive | 28.7 | inactive | >=50% | >=50% | inactive | 18.9 | – | – | – | – | – | – | – | –
COc1ccc(CNC(=S)SCc2nc3sc(C)cc3c(=O)[nH]2)c(OC)c1 | inactive | inactive | > 30 | inactive | >=50% | >=50% | inactive | > 30 | – | – | – | – | – | – | – | –
COc1cc(CNC(=S)SCc2nc3sc(C)cc3c(=O)[nH]2)cc(OC)c1OC | inactive | inactive | 14.9 | inactive | >=50% | >=50% | inactive | 7.89 | – | – | – | – | – | – | – | –
O=c1[nH]cc(F)c(=O)[nH]1 [FLUOROURACIL] | – | – | – | – | – | – | – | – | – | – | 29.61 | 8.9 | 59.27 | – | – | –
Cc1cc2c(=O)[nH]c(CSC(=S)NCc3ccc(F)cc3F)nc2s1 | inactive | inactive | > 30 | inactive | >=50% | >=50% | inactive | 16.2 | – | – | – | – | – | – | – | –
Cc1cc2c(=O)[nH]c(CSC(=S)NCc3cccs3)nc2s1 | inactive | inactive | 27.8 | inactive | >=50% | >=50% | inactive | 23 | – | – | – | – | – | – | – | –
Cc1cc2c(=O)[nH]c(CSC(=S)NCc3ccncc3)nc2s1 | inactive | inactive | 14.1 | inactive | >=50% | >=50% | inactive | 7.43 | – | – | – | – | – | – | – | –
CC[C@@]1(O)C(=O)OCc2c1cc1n(c2=O)Cc2cc3ccccc3nc2-1 | – | – | – | – | – | – | – | – | – | – | – | – | – | Active | Active | Active
Cc1ccc(CNC(=S)SCc2nc3sc(C)cc3c(=O)[nH]2)cc1 | inactive | inactive | 28 | inactive | >=50% | >=50% | inactive | 26.5 | – | – | – | – | – | – | – | –
Cc1cc2c(=O)[nH]c(CSC(=S)NCc3ccccc3)nc2s1 | inactive | inactive | > 30 | inactive | >=50% | >=50% | inactive | 29.5 | – | – | – | – | – | – | – | –
Cc1cc2c(=O)[nH]c(CSC(=S)NCc3cccnc3)nc2s1 | inactive | inactive | 9.3 | inactive | >=50% | >=50% | inactive | 5.79 | – | – | – | – | – | – | – | –
